# According to ChEMBL document CHEMBL2010740, “Synthesis and evaluation of 2-amido-3-carboxamide thiophene CB₂ receptor agonists for pain management” (Bioorg Med Chem Lett, 2012):
# What was measured:
# Rattus norvegicus [1] = assay: Analgesic activity in po dosed rat complete Freund's adjuvant model of chronic inflammatory pain assessed as latency in paw withdrawal administered 48 hrs after CFA-challenge measured after 60 mins; format: functional, organism-based
# Rattus norvegicus [2] = assay: Analgesic activity in rat chronic constriction injury model of neuropathic pain assessed as reduction in mechanical allodynia at 10 umol/kg, ip administered 2 weeks post-surgery measured after 30 mins; format: functional; design: scale not given: the % may be the effect or the level left
# [3] = AUC in rat at 3 umol/kg, iv; format: ADME, organism-based; conditions: plasma
# [4] = target: T1, Cannabinoid receptor 2 (Rattus norvegicus) (UniProt Q9QZN9); assay: Agonist activity at rat recombinant CB2 receptor expressed in HEK293 cells co-expressing chimeric Gaq/o protein by FLIPR assay by FLIPR assay relative to CP55940; format: functional, cell-based
# T1 sequence (whole entry): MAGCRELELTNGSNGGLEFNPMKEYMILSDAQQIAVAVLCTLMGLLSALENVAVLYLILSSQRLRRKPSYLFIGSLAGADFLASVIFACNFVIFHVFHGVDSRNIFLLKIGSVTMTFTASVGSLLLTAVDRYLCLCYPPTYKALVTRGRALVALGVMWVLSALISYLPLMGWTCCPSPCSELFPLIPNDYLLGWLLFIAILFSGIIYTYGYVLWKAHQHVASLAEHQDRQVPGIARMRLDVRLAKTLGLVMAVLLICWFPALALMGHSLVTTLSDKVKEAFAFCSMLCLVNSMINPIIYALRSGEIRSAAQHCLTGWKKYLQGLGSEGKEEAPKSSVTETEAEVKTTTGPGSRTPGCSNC
# How it was run: (§1)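 FLIPR functional assay in HEK 293 cells stably co-expressing chimeric Gαq/o protein and the CB receptor. Net peak evoked response was compared with the peak response to CP-55,940.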
# [5] = Cmax in rat at 10 umol/kg, po; format: ADME, organism-based; design: dose 10 umol/kg, route oral; conditions: in vivo
# [6] = Plasma clearance in rat at 3 umol/kg, iv; format: ADME, organism-based
# Cannabinoid receptor 1 [7] = target: Cannabinoid receptor 1 (Homo sapiens, UniProt P21554); assay: Displacement of [3H]CP-55940 from human recombinant CB1 receptor expressed in CHO cells after 90 mins; format: cell-based
# Cannabinoid receptor 1 (Homo sapiens, UniProt P21554), sequence (P21554 whole entry): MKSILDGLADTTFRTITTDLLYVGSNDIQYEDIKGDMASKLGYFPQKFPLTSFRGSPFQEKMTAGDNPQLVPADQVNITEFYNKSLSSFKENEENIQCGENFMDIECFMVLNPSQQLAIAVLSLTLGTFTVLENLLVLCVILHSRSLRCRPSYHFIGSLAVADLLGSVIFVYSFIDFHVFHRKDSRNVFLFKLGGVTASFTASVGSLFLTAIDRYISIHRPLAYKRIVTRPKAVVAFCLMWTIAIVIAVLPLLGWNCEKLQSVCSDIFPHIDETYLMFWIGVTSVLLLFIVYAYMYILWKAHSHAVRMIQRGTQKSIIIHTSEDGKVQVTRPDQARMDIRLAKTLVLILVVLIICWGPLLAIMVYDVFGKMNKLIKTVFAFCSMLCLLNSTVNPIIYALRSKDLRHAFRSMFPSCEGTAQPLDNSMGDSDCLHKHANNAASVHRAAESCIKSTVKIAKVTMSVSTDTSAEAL
# How it was run: (§2)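 Competitive binding: [³H]CP-55,940 displaced from membranes of HEK 293 cells stably transfected with human or rat CB₂, or CHO cells stably transfected with human or rat CB₁. Reported as pKi. Determinations >2 (duplicate of duplicate).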
# Rattus norvegicus [8] = assay: Analgesic activity in rat spinal nerve ligation model of neuropathic pain assessed as […] at 30 umol/kg, ip administered 2 weeks post-surgery measured after 30 mins; format: functional; design: scale not given: the % may be the effect or the level left
# How it was run: (§3)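 Rat spinal nerve ligation (Chung) neuropathic pain model. Dosing was intraperitoneal, two weeks after surgery and 30 min before testing. Read-out was mechanical allodynia (paw withdrawal threshold), given as a dose–response.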
# [9] = target: T1, Cannabinoid receptor 2 (Rattus norvegicus); assay: Agonist activity at rat recombinant CB2 receptor expressed in HEK293 cells assessed as inhibition of forskolin-induced cAMP production after 20 mins by ELISA relative to CP55940; format: functional, cell-based
# How it was run: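 cAMP assay in HEK 293 cells stably expressing the relevant CB receptor, with a fixed concentration of forskolin. cAMP was quantified by ELISA. Activation is given as percent of the CP-55,940 control response.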
# Rattus norvegicus [10] = assay: Analgesic activity in ip dosed rat chronic constriction injury model of neuropathic pain assessed as reduction in mechanical allodynia administered 2 weeks post-surgery measured after 30 mins; format: functional, organism-based
# [11] = Plasma protein binding in rat; format: ADME, cell-free; conditions: read-out: PPB (converted)
# [12] = AUC in rat at 10 umol/kg, ip; format: ADME, organism-based; conditions: plasma
# [13] = Metabolic stability in human microsomes assessed as compound remaining after 30 mins; format: ADME, Microsome; conditions: read-out: Stability
# How it was run: (§4)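 Metabolic stability: compound incubated with human or rat liver microsomes. Percent parent remaining was measured after 30 min.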
# Rattus norvegicus [14] = assay: Neurotoxicity in rat assessed as decrease in spontaneous locomotory activity at 30 umol/kg, ip after 30 mins; format: toxicity, organism-based; design: scale not given: the % may be the effect or the level left; conditions: in vivo, 0.5 h
# How it was run: (§5)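 Spontaneous horizontal locomotor activity in rats. Compound was given intraperitoneally 30 min before testing.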
# [15] = Half life in rat at 10 umol/kg, po; format: ADME, organism-based; conditions: in vivo
# Cannabinoid receptor 2 [16] = target: T2, Cannabinoid receptor 2 (Rattus norvegicus, UniProt Q9QZN9); assay: Agonist activity at rat recombinant CB2 receptor expressed in HEK293 cells co-expressing chimeric Gaq/o protein by FLIPR assay by FLIPR assay; format: functional, cell-based; how it was run: as §1
# T2 sequence (Q9QZN9 whole entry): T1 sequence (whole entry)
# Cannabinoid receptor 2 [17] = target: T3, Cannabinoid receptor 2 (Homo sapiens, UniProt P34972); assay: Displacement of [3H]CP-55940 from human recombinant CB2 receptor expressed in HEK293 cells after 90 mins; format: cell-based; how it was run: as §2
# T3 sequence (P34972 whole entry): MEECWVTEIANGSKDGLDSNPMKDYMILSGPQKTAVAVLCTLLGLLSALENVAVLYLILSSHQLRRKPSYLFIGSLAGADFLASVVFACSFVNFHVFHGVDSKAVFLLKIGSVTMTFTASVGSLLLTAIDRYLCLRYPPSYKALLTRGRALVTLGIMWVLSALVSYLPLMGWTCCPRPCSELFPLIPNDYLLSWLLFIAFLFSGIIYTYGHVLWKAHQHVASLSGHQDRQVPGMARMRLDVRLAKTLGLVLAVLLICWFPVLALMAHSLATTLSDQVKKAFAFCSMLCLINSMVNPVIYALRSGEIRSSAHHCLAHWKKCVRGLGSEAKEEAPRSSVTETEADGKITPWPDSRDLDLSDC
# Rattus norvegicus [18] = assay: Neurotoxicity in rat assessed as decrease in spontaneous locomotory activity at 100 umol/kg, ip after 30 mins; format: toxicity, organism-based; design: scale not given: the % may be the effect or the level left; conditions: in vivo, 0.5 h; how it was run: as §5
# Rattus norvegicus [19] = assay: Analgesic activity in rat incision model of post-operative pain assessed as reduction in paw withdrawal latency at 3 umol/kg, ip administered 90 mins post-surgical incision measured after 30 mins; format: functional; design: scale not given: the % may be the effect or the level left
# Cannabinoid receptor 2 [20] = target: T3, Cannabinoid receptor 2; assay: Agonist activity at human recombinant CB2 receptor expressed in HEK293 cells co-expressing chimeric Gaq/o protein by FLIPR assay; format: functional, cell-based; how it was run: as §1
# [21] = Metabolic stability in rat microsomes assessed as compound remaining after 30 mins; format: ADME, Microsome; conditions: read-out: Stability; how it was run: as §4
# Rattus norvegicus [22] = assay: Analgesic activity in rat chronic constriction injury model of neuropathic pain assessed as reduction in mechanical allodynia at 3 umol/kg, ip administered 2 weeks post-surgery measured after 30 mins; format: functional; design: scale not given: the % may be the effect or the level left
# Rattus norvegicus [23] = assay: Analgesic activity in ip dosed rat spinal nerve ligation model of neuropathic pain assessed as […] administered 2 weeks post-surgery measured after 30 mins; format: functional, organism-based; how it was run: as §3
# [24] = Tmax in rat at 10 umol/kg, ip; format: ADME, organism-based; conditions: in vivo
# Cannabinoid receptor 1 [25] = target: Cannabinoid receptor 1 (Rattus norvegicus, UniProt P20272); assay: Displacement of [3H]CP-55940 from rat recombinant CB1 receptor expressed in CHO cells after 90 mins; format: cell-based; how it was run: as §2
# Cannabinoid receptor 1 (Rattus norvegicus, UniProt P20272), sequence (P20272 whole entry): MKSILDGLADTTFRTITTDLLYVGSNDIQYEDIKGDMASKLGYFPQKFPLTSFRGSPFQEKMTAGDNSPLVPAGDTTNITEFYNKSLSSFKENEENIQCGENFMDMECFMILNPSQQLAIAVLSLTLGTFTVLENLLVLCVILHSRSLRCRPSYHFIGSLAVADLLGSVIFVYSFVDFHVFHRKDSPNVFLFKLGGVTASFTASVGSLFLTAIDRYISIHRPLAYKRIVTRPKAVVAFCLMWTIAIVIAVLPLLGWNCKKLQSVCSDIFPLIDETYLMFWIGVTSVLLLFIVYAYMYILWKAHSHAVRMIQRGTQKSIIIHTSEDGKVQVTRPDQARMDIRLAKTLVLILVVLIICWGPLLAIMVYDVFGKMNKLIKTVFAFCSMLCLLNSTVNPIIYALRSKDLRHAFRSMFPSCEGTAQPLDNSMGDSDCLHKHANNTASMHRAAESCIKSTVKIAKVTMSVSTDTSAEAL
# [26] = Cmax in rat at 10 umol/kg, ip; format: ADME, organism-based; design: dose 10 umol/kg, route intraperitoneal; conditions: in vivo
compound,measurement,setting,value
CCCNC(=O)c1c(NC(=O)C23CC4CC(CC2C4)C3)sc2c1CCOC2,Activity,Rattus norvegicus [1],Dose-dependent effect
same,Activity,Rattus norvegicus [2],55%
same,AUC,[3],320 ng·h/mL
same,Imax,[4],79%
same,Cmax,[5],39 ng/mL
same,clearance,[6],63.3 mL/min/kg
same,Ki,Cannabinoid receptor 1 [7],1550 nM
same,Activity,Rattus norvegicus [8],60%
same,Imax,[9],72%
same,Activity,Rattus norvegicus [10],Dose-dependent effect
same,fraction unbound,[11],0.03
same,AUC,[12],1020 ng·h/mL
same,remaining at 0.5 h,[13],9%
same,Activity,Rattus norvegicus [14],50%
same,half-life,[15],1.6 h
same,IC50,Cannabinoid receptor 2 [16],1550 nM
same,Ki,Cannabinoid receptor 2 [17],20.9 nM
same,Activity,Rattus norvegicus [18],83%
same,Activity,Rattus norvegicus [19],21%
same,IC50,Cannabinoid receptor 2 [20],70.8 nM
same,remaining at 0.5 h,[21],5%
same,Activity,Rattus norvegicus [22],22%
same,Activity,Rattus norvegicus [23],Dose-dependent effect
same,Tmax,[24],0.6 h
same,Ki,Cannabinoid receptor 1 [25],302 nM
same,Cmax,[26],150 ng/mL
